Measured values gathered from unrelated publications.
Compare with care: the assays were run in different laboratories.
KIT D816V: Mast/stem cell growth factor receptor Kit (KIT, Homo sapiens, UniProt P10721, D816V)
KIT D816H: Mast/stem cell growth factor receptor Kit (KIT, Homo sapiens, UniProt P10721, D816H)
KIT L576P: Mast/stem cell growth factor receptor Kit (KIT, Homo sapiens, UniProt P10721, L576P)
KIT autoinhibited: Mast/stem cell growth factor receptor Kit, autoinhibited (KIT, Homo sapiens, UniProt P10721)
KIT A829P: Mast/stem cell growth factor receptor Kit (KIT, Homo sapiens, UniProt P10721, A829P)
KIT: Mast/stem cell growth factor receptor Kit (KIT, Homo sapiens, UniProt P10721)
KIT T670I/V559D: Mast/stem cell growth factor receptor Kit (KIT, Homo sapiens, UniProt P10721, T670I/V559D)
KIT V559D/V654A: Mast/stem cell growth factor receptor Kit (KIT, Homo sapiens, UniProt P10721, V559D/V654A)

COc1cnc(Nc2cccc(S(N)(=O)=O)c2)nc1N1CCN(c2ccccc2)CC1  remaining binding (KIT D816V; binding; competition with immobilised ligand; 1 µM): 92%
O=C(NCCCN1CCOCC1)c1ccc(Nc2ncc(Cl)c(-c3ccc(Cl)s3)n2)cc1  remaining binding (KIT D816H; binding; competition with immobilised ligand; 1 µM): 22%
Cc1nc(C2CCN(C(=O)c3ccc(OC(F)(F)F)cc3N)CC2)c2ncc(N3CCN(C)CC3)cc2n1  remaining binding (KIT L576P; cell-free assay; competition with immobilised ligand; 1 µM): 87%
O=C(c1ccc(Nc2ncc(Cl)c(-c3ccc(Cl)s3)n2)cc1)N1CCC(N2CCCC2)CC1  remaining binding (KIT L576P; binding; competition with immobilised ligand; 1 µM): 1.4%
Cc1cnn2ncc(-c3ccnc(N(C)C)n3)c2c1  remaining binding (KIT D816H; binding; 1 µM): 83%
c1cncc(-c2cccc(Nc3nccc(NC4CCCCC4)n3)c2)c1  remaining binding (KIT autoinhibited; binding; competition with immobilised ligand; 10 µM): 43%
O=C(NCCCN1CCOCC1)c1ccc(Nc2nccc(-c3cc4ccccc4s3)n2)cc1  remaining binding (KIT autoinhibited; binding; competition with immobilised ligand; 1 µM): 76%
CN(C)c1nccc(-c2cnn3ncccc23)n1  remaining binding (KIT L576P; binding; 1 µM): 100%
Cc1cc(-n2nc(Cc3cc(F)cc(C(F)(F)F)c3)nc2C)ccc1C(N)=O  remaining binding (KIT A829P; cell-free assay; competition with immobilised ligand; 1 µM): 100%
CN1CCN(c2ccc(Nc3nccc(-c4cccc([N+](=O)[O-])c4)n3)cc2C(F)(F)F)CC1  remaining binding (KIT A829P; binding; 10 µM): 4.3%
Nc1ncc2c(n1)-c1c([nH]c3ccc(C#CC4CC4)cc13)CCCC2  remaining binding (KIT; binding; competition with immobilised ligand; 1 µM): 95%
O=C(Nc1cccnn1)N1CCC(=Cc2cccc(Oc3ccc(C(F)(F)F)cn3)c2)CC1  remaining binding (KIT L576P; binding; competition with immobilised ligand; 1 µM): 0%
CN(C)c1ncc(F)c(-c2cnn3ncccc23)n1  remaining binding (KIT T670I/V559D; binding; 1 µM): 100%
CN1CCN(c2ccc(Nc3nccc(-c4ccccc4)n3)cc2C(F)(F)F)CC1  remaining binding (KIT A829P; binding; 10 µM): 20%
O=C(c1ccc(Nc2ncc(Cl)c(-c3cc4ccccc4s3)n2)cc1)N1CCC(N2CCCC2)CC1  remaining binding (KIT A829P; binding; competition with immobilised ligand; 1 µM): 19%
O=C(NC[C@@H]1[C@H]2CN(C(=O)OCc3cc(C(F)(F)F)cc(C(F)(F)F)c3)C[C@@H]12)c1ccc2[nH]nnc2c1  remaining binding (KIT; cell-free assay; competition with immobilised ligand; 1 µM): 89%
O=C(NCC1CCOCC1)c1n[nH]cc1NC(=O)c1c(F)cccc1F  remaining binding (KIT A829P; binding; competition with immobilised ligand; 1 µM): 84%
C[C@@H](c1ccc(-n2cnc3c(N)ncnc32)cc1)N1CCc2nn(C)c(Cc3ccccc3)c2C1=O  remaining binding (KIT L576P; binding; competition with immobilised ligand; 0.1 µM): 17%
N[C@@H]1CCN(c2nccc(-c3cnn4ncccc34)n2)C1  remaining binding (KIT; binding; 1 µM): 95%
NS(=O)(=O)c1cc(NC(=O)C2(c3ccccc3Cl)CC2)ccc1Oc1cccc(Cl)c1  remaining binding (KIT T670I/V559D; cell-free assay; competition with immobilised ligand; 1 µM): 85%
COc1cnc(Nc2cccc(S(N)(=O)=O)c2)nc1N1CCN(c2ccccc2)C(=O)C1  remaining binding (KIT autoinhibited; binding; competition with immobilised ligand; 1 µM): 95%
c1cnn2ncc(-c3ccnc(N4CCC45COC5)n3)c2c1  remaining binding (KIT T670I/V559D; binding; 1 µM): 84%
O=C(Nc1c[nH]nc1C(=O)NC1CCNCC1)c1cc(F)cc(F)c1  remaining binding (KIT A829P; binding; competition with immobilised ligand; 1 µM): 92%
O=c1nc(-c2ccccn2)sc2ccccc12  remaining binding (KIT A829P; binding; competition with immobilised ligand; 1 µM): 100%
C[C@H]1CCN(c2nccc(-c3cnn4ncccc34)n2)C1  remaining binding (KIT V559D/V654A; binding; 1 µM): 79%
COc1ncc2cc3ccccc3nc2c1C#N  remaining binding (KIT; cell-free assay; competition with immobilised ligand; 5 µM): 92%
Cc1cnc(Nc2ccc(C(=O)N3CCC(N4CCCC4)CC3)cc2)nc1-c1cc2ccccc2s1  remaining binding (KIT D816V; binding; competition with immobilised ligand; 1 µM): 5.2%
CNC(=O)[C@@H]1CC[C@@H](n2c(-c3ccc4cnccc4c3)nc3ccc(C(=O)NCc4cccc(C(N)=O)c4)cc32)C1  remaining binding (KIT D816V; binding; competition with immobilised ligand; 1 µM): 99%
F[C@@H]1CCN(c2nccc(-c3cnn4ncccc34)n2)C1  remaining binding (KIT autoinhibited; binding; 1 µM): 100%
Cc1c(C(=O)O)cc(-c2ccc(C3CCNCC3)cc2)c2ccc(-c3ccc(C(F)(F)F)cc3)cc12  remaining binding (KIT D816H; binding; competition with immobilised ligand; 1 µM): 100%
CCN1CCN(Cc2ccc(C(=O)Nc3ccc(C)c(Oc4ccc5c(c4)CC(=O)N5)c3)cc2C(F)(F)F)CC1  remaining binding (KIT D816H; binding; competition with immobilised ligand; 1 µM): 100%
CS(=O)(=O)N1CCCC(NC(=O)[C@H](CCC2CCCCC2)NC(=O)c2ccc(CNc3ncnc4c3nnn4-c3ccccc3)cc2)C1 (stereo partly drawn)  remaining binding (KIT T670I/V559D; cell-free assay; competition with immobilised ligand; 0.1 µM): 100%
C=CC(=O)N1CCC(C(=O)NCC(=O)N2CCN(c3nc(-c4cnc(N)nc4C(F)F)nc(N4CCOCC4)n3)CC2)CC1  remaining binding (KIT V559D/V654A; binding; competition with immobilised ligand; 1 µM): 100%
